Data as given in ChEMBL document CHEMBL4342514, “Azole Based Acetohydrazide Derivatives of Cinnamaldehyde Target and Kill Candida albicans by Causing Cellular Apoptosis” (ACS Med Chem Lett, 2020).
Values after ≈ are worked out from the molar mass of the structure shown.

Experiments:
Candida albicans [1] = assay: Induction of DNA damage in Candida albicans SC5314 assessed as apoptotic cells at 1/2 MIC measured after 3 hrs by TUNEL based confocal microscopy relative to control; type: functional
Summary of the method: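 SC5314 cells exposed to 1/2 MIC of compound, then TUNEL-labelled with fluorescent dUTP (Ex/Em 488/515 nm) and counterstained with Hoechst 33342 (Ex/Em 350/460 nm). Imaged by confocal laser scanning microscopy and scored as % TUNEL-positive nuclei against untreated control.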

Candida albicans [2] = assay: Antifungal activity against fluconazole-resistant Candida albicans assessed as growth inhibition measured after 24 hrs by CLSI protocol based broth microdilution method; type: functional
Summary of the method: (§1)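 C. albicans clinical isolates were tested: 8 fluconazole-susceptible and 3 fluconazole-resistant. Isolates were called resistant at a fluconazole MIC ≥8 μg/mL, per CLSI 2012 interpretive guidelines. Compounds were diluted to test concentrations in 1% DMSO, which served as the negative control. Fluconazole was the positive control. Values are means per group.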

Candida albicans [3] = assay: Fungicidal activity against fluconazole-susceptible Candida albicans assessed as growth inhibition by sub-culturing on Agar plate and incubated for 24 to 48 hrs; type: functional; summary of the method: as §1
Candida albicans [4] = assay: Antifungal activity against Candida albicans SC5314 assessed as effect on fungal cell viability by measuring live cells at MIC measured after 3 hrs by Muse cell analyzer (reference value: 98.6 %); type: functional
[5] = Hemolytic activity against horse erythrocytes at 4 to 125 ug/ml measured after 3 hrs by spectrophometric analysis; type: ADME, cell-based, Equus caballus, Erythrocyte; settings: read-out: Activity
Summary of the method: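 Horse red blood cells exposed to compound. Hemolysis read as absorbance at 450 nm and expressed as % lysis relative to 1% Triton X-100, taken as 100% hemolysis.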

Candida albicans [6] = assay: Induction of apoptosis in Candida albicans SC5314 protoplasts assessed as viable cells at 1/2 MIC measured after 3 hrs by Annexin V-FITC/propidium iodide staining based flow cytometry (reference value: 96.3 %); type: functional
Candida albicans [7] = assay: Induction of apoptosis in Candida albicans SC5314 protoplasts assessed as late apoptotic cells at 1/2 MIC measured after 3 hrs by Annexin V-FITC/propidium iodide staining based flow cytometry (reference value: 0.06 +/- 0.01 %); type: functional
Candida albicans [8] = assay: Antifungal activity against Candida albicans SC5314 assessed as effect on fungal cell viability by measuring dead cells at MIC measured after 3 hrs by Muse cell analyzer (reference value: 1.4 %); type: functional
Summary of the method: (§2)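 Candida albicans SC5314 cells at a density of 1 × 107 were exposed to each compound at its MIC. Live and dead cells were counted with the Muse Count & Viability kit. Untreated cells were the negative control and heat-killed cells the positive control. A cell size index was run in the same assay to separate cells from debris and non-nucleated cells.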

Candida albicans [9] = assay: Induction of apoptosis in Candida albicans SC5314 protoplasts assessed as necrotic cells at 1/2 MIC measured after 3 hrs by Annexin V-FITC/propidium iodide staining based flow cytometry (reference value: 0.15 +/- 0.03 %); type: functional
Candida albicans [10] = assay: Induction of apoptosis in Candida albicans SC5314 protoplasts assessed as early apoptotic cells at 1/2 MIC measured after 3 hrs by Annexin V-FITC/propidium iodide staining based flow cytometry (reference value: 3.47 +/- 0.26 %); type: functional
Candida albicans [11] = assay: Antifungal activity against fluconazole-susceptible Candida albicans assessed as growth inhibition measured after 24 hrs by CLSI protocol based broth microdilution method; type: functional; summary of the method: as §1
Candida albicans [12] = assay: Fungicidal activity against fluconazole-resistant Candida albicans assessed as growth inhibition by sub-culturing on Agar plate and incubated for 24 to 48 hrs; type: functional; summary of the method: as §1
Candida albicans [13] = assay: Induction of DNA damage in Candida albicans SC5314 assessed as increase in TUNEL positive nuclei at 0.125 ug/ml measured after 3 hrs by TUNEL based confocal microscopy relative to control; type: functional
Summary of the method: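 SC5314 cells treated with 0.125 μg/mL amphotericin B, then TUNEL-labelled with fluorescent dUTP and counterstained with Hoechst 33342. Confocal microscopy scored TUNEL-positive (green) nuclei relative to untreated cells.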

Candida albicans [14] = assay: Antifungal activity against Candida albicans SC5314 assessed as effect on fungal cell death at MIC measured after 3 hrs by Muse cell analyzer relative to control; type: functional; summary of the method: as §2

O=C(Cn1nnc(/C=C/c2ccccc2)n1)N/N=C/c1ccccc1[N+](=O)[O-]
Activity (Candida albicans [1]): 25 - 55%
MIC (Candida albicans [2]): 0.5 µg/mL (≈ 1.32 µM)
MFC (Candida albicans [3]): 4 µg/mL (≈ 10.6 µM)
Activity (Candida albicans [4]): 40.4%
hemolysis at 3 h [5]: 10 to 40%
Activity (Candida albicans [6]): 48.3%
Activity (Candida albicans [7]): 36.34%
Activity (Candida albicans [8]): 59.6%
Activity (Candida albicans [9]): 1.98%
Activity (Candida albicans [10]): 13.37%
MIC (Candida albicans [11]): 0.5 µg/mL (≈ 1.32 µM)
MFC (Candida albicans [12]): 4 µg/mL (≈ 10.6 µM)

NNC(=O)Cn1nnc(/C=C/c2ccccc2)n1
MFC (Candida albicans [3]): > 125 µg/mL
MIC (Candida albicans [11]): > 125 µg/mL

O=C(Cn1nnc(/C=C/c2ccccc2)n1)N/N=C/c1ccc(Cl)cc1
MIC (Candida albicans [2]): 64 µg/mL (≈ 174 µM)
MFC (Candida albicans [3]): > 125 µg/mL
MIC (Candida albicans [11]): 64 µg/mL (≈ 174 µM)

COc1ccc(/C=N/NC(=O)Cn2nnc(/C=C/c3ccccc3)n2)cc1OC
Activity (Candida albicans [1]): 25 - 55%
MIC (Candida albicans [2]): 4 µg/mL (≈ 10.2 µM)
MFC (Candida albicans [3]): 8 µg/mL (≈ 20.4 µM)
Activity (Candida albicans [4]): 44.8%
hemolysis at 3 h [5]: 10 to 40%
Activity (Candida albicans [6]): 61.4%
Activity (Candida albicans [7]): 24.93%
Activity (Candida albicans [8]): 55.2%
Activity (Candida albicans [9]): 4.55%
Activity (Candida albicans [10]): 9.69%
MIC (Candida albicans [11]): 2 µg/mL (≈ 5.1 µM)
MFC (Candida albicans [12]): 8 µg/mL (≈ 20.4 µM)

O/N=C/C=C/c1ccccc1
MFC (Candida albicans [3]): > 125 µg/mL
MIC (Candida albicans [11]): > 125 µg/mL

C[C@@H]1[C@H](O)[C@@H](C)/C=C/C=C/C=C/C=C/C=C/C=C/C=C/[C@H](O[C@@H]2O[C@H](C)[C@@H](O)[C@H](N)[C@@H]2O)C[C@@H]2O[C@](O)(C[C@@H](O)C[C@@H](O)[C@H](O)CC[C@@H](O)C[C@@H](O)CC(=O)O[C@H]1C)C[C@H](O)[C@H]2C(=O)O [AMPHOTERICIN B]
Activity (Candida albicans [13]): >90%

O=C(Cn1nnc(/C=C/c2ccccc2)n1)N/N=C/c1ccccc1Cl
MIC (Candida albicans [2]): 125 µg/mL (≈ 341 µM)
MFC (Candida albicans [3]): > 125 µg/mL
MIC (Candida albicans [11]): 64 µg/mL (≈ 174 µM)

O=C(Cn1nnc(/C=C/c2ccccc2)n1)N/N=C/c1ccccc1
MIC (Candida albicans [2]): 125 µg/mL (≈ 376 µM)
MFC (Candida albicans [3]): > 125 µg/mL
MIC (Candida albicans [11]): 125 µg/mL (≈ 376 µM)

O=C(Cn1nnc(/C=C/c2ccccc2)n1)N/N=C/c1ccc([N+](=O)[O-])cc1
Activity (Candida albicans [14]): >75%
Activity (Candida albicans [1]): 25 - 55%
MIC (Candida albicans [2]): 0.5 µg/mL (≈ 1.32 µM)
MFC (Candida albicans [3]): 1 µg/mL (≈ 2.65 µM)
Activity (Candida albicans [4]): 22.8%
hemolysis at 3 h [5]: 10 to 40%
Activity (Candida albicans [6]): 33.8%
Activity (Candida albicans [7]): 48.3%
Activity (Candida albicans [8]): 77.2%
Activity (Candida albicans [9]): 9.8%
Activity (Candida albicans [10]): 8.21%
MIC (Candida albicans [11]): 0.125 µg/mL (≈ 0.331 µM)
MFC (Candida albicans [12]): 1 µg/mL (≈ 2.65 µM)

C(=C\c1nn[nH]n1)/c1ccccc1
MFC (Candida albicans [3]): > 125 µg/mL
MIC (Candida albicans [11]): > 125 µg/mL

N#C/C=C/c1ccccc1 [CINNAMONITRILE]
MIC (Candida albicans [2]): > 125 µg/mL
MFC (Candida albicans [3]): > 125 µg/mL
MIC (Candida albicans [11]): > 125 µg/mL
MFC (Candida albicans [12]): > 125 µg/mL

O=C(Cn1nnc(/C=C/c2ccccc2)n1)N/N=C/c1cccc([N+](=O)[O-])c1
Activity (Candida albicans [1]): 25 - 55%
MIC (Candida albicans [2]): 0.5 µg/mL (≈ 1.32 µM)
MFC (Candida albicans [3]): 1 µg/mL (≈ 2.65 µM)
Activity (Candida albicans [4]): 29.6%
hemolysis at 3 h [5]: 10 to 40%
Activity (Candida albicans [6]): 35.3%
Activity (Candida albicans [7]): 44.65%
Activity (Candida albicans [8]): 70.4%
Activity (Candida albicans [9]): 11.7%
Activity (Candida albicans [10]): 8.23%
MIC (Candida albicans [11]): 0.25 µg/mL (≈ 0.662 µM)
MFC (Candida albicans [12]): 1 µg/mL (≈ 2.65 µM)

Cc1ccc(/C=N/NC(=O)Cn2nnc(/C=C/c3ccccc3)n2)cc1
Activity (Candida albicans [1]): 25 - 55%
MIC (Candida albicans [2]): 16 µg/mL (≈ 46.2 µM)
MFC (Candida albicans [3]): 16 µg/mL (≈ 46.2 µM)
Activity (Candida albicans [4]): 55.8%
hemolysis at 3 h [5]: 10 to 40%
Activity (Candida albicans [6]): 71.3%
Activity (Candida albicans [7]): 15.6%
Activity (Candida albicans [8]): 44.2%
Activity (Candida albicans [9]): 3.7%
Activity (Candida albicans [10]): 10.18%
MIC (Candida albicans [11]): 16 µg/mL (≈ 46.2 µM)
MFC (Candida albicans [12]): 16 µg/mL (≈ 46.2 µM)

CCOc1ccc(/C=N/NC(=O)Cn2nnc(/C=C/c3ccccc3)n2)cc1
Activity (Candida albicans [1]): 25 - 55%
MIC (Candida albicans [2]): 8 µg/mL (≈ 21.3 µM)
MFC (Candida albicans [3]): 8 µg/mL (≈ 21.3 µM)
Activity (Candida albicans [4]): 46.4%
hemolysis at 3 h [5]: 10 to 40%
Activity (Candida albicans [6]): 59.9%
Activity (Candida albicans [7]): 27.92%
Activity (Candida albicans [8]): 53.6%
Activity (Candida albicans [9]): 2.44%
Activity (Candida albicans [10]): 10.49%
MIC (Candida albicans [11]): 4 µg/mL (≈ 10.6 µM)
MFC (Candida albicans [12]): 8 µg/mL (≈ 21.3 µM)

COc1ccc(/C=N/NC(=O)Cn2nnc(/C=C/c3ccccc3)n2)cc1
Activity (Candida albicans [1]): 25 - 55%
MIC (Candida albicans [2]): 8 µg/mL (≈ 22.1 µM)
MFC (Candida albicans [3]): 8 µg/mL (≈ 22.1 µM)
Activity (Candida albicans [4]): 52.3%
hemolysis at 3 h [5]: 10 to 40%
Activity (Candida albicans [6]): 60.9%
Activity (Candida albicans [7]): 23.6%
Activity (Candida albicans [8]): 47.7%
Activity (Candida albicans [9]): 1.78%
Activity (Candida albicans [10]): 13.9%
MIC (Candida albicans [11]): 8 µg/mL (≈ 22.1 µM)
MFC (Candida albicans [12]): 16 µg/mL (≈ 44.2 µM)

OC(Cn1cncn1)(Cn1cncn1)c1ccc(F)cc1F [FLUCONAZOLE]
MIC (Candida albicans [2]): 16 µg/mL (≈ 52.2 µM)
MIC (Candida albicans [11]): 0.25 µg/mL (≈ 0.816 µM)

CCOC(=O)Cn1nnc(/C=C/c2ccccc2)n1
MFC (Candida albicans [3]): > 125 µg/mL
MIC (Candida albicans [11]): > 125 µg/mL
